In paper PMC7607594 (BMJ Open Diabetes Research & Care, 2020):

Assays:
GLP-1r = biological target: T1, GLP-1r (Sus scrofa, UniProt A0ACM8QMX0); test: GLP-1r PET imaging with compartmental kinetic analysis; assay type: in vivo, Yucatan mini-pigs; conditions: 2-tissue compartment model, mean±SEM
T1 sequence (A0ACM8QMX0 24-463): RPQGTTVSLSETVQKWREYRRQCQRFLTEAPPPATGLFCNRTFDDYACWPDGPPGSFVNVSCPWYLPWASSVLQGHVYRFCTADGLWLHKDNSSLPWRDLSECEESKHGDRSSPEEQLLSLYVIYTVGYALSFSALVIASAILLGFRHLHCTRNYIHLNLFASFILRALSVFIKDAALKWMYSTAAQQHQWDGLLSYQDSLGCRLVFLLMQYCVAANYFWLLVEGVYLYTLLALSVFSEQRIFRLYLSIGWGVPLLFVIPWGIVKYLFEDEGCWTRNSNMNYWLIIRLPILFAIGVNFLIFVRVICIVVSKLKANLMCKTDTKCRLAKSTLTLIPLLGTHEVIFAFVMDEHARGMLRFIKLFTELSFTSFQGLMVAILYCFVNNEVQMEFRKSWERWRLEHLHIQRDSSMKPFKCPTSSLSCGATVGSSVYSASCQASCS
How it was run: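 Adult Yucatan mini-pigs, lean or obese, anesthetized; a 68Ga-labeled GLP-1r agonist radiotracer at 0.2 MBq/kg was given IV over 30 s. A dynamic abdominal PET-CT scan ran for 60 min in 30 frames, either fasted or at euglycemic–hyperinsulinemic clamp plateau (insulin 120 mU kg−1 h−1, 20% glucose). Arterial input came from an external arteriovenous loop gamma detector. Vs came from a 2-tissue compartment fit. Mean±SEM, unpaired t-test.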

[1] = ^68Ga-DOTA PET imaging of visceral blood flow; assay type: in vivo, Yucatan mini-pigs; conditions: for K1 (unidirectional transfer rate from blood to tissue): 1-tissue compartment model, mean±SEM
How it was run: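 Visceral perfusion was measured in anesthetized lean and obese Yucatan mini-pigs during the same session, after GLP-1r imaging. 68Ga-DOTA at 1.2 MBq/kg was given IV over 10 s, followed by a dynamic PET of 10 min in 46 frames. Arterial input came from an arteriovenous loop. Images were partial-volume corrected. K1 came from a one-tissue compartment fit. Mean±SEM, unpaired t-test.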

## [^68Ga]Ga-DO3A-VS-Cys40-exendin-4
GLP-1r; duodenum, lean, fasted
  GLP-1r binding potential (Vs, distribution volume of specific binding): 3.02±0.20 mL/ccm
GLP-1r; duodenum, lean, insulin (clamp plateau)
  GLP-1r binding potential (Vs, distribution volume of specific binding): 2.62±0.17 mL/ccm
GLP-1r; duodenum, obese, fasted
  GLP-1r binding potential (Vs, distribution volume of specific binding): 2.87±0.29 mL/ccm
GLP-1r; duodenum, obese, insulin (clamp plateau)
  GLP-1r binding potential (Vs, distribution volume of specific binding): 2.88±0.25 mL/ccm
GLP-1r; pancreas, obese, fasted
  GLP-1r binding potential (Vs, distribution volume of specific binding): 1.49±0.47 mL/ccm
GLP-1r; subcutaneous fat, lean, fasted
  GLP-1r binding potential (Vs, distribution volume of specific binding): 0.13±0.02 mL/ccm
GLP-1r; subcutaneous fat, obese, fasted
  GLP-1r binding potential (Vs, distribution volume of specific binding): 0.06±0.02 mL/ccm
GLP-1r; visceral fat, lean, fasted
  GLP-1r binding potential (Vs, distribution volume of specific binding): 0.44±0.13 mL/ccm
GLP-1r; visceral fat, obese, fasted
  GLP-1r binding potential (Vs, distribution volume of specific binding): 0.13±0.02 mL/ccm

## ^68Ga-DOTA
[1]; duodenum, lean
  K1 (unidirectional transfer rate from blood to tissue): 0.14±0.02 mL ccm^−1 min^−1
[1]; pancreas, obese
  K1 (unidirectional transfer rate from blood to tissue): 0.14±0.05 mL ccm^−1 min^−1
[1]; pancreatic level, obese versus lean animals
  reduction of K1 for the flow-coded images: about 90%
[1]; subcutaneous fat, lean
  K1 (unidirectional transfer rate from blood to tissue): 0.08±0.03 mL ccm^−1 min^−1
[1]; subcutaneous fat, obese
  K1 (unidirectional transfer rate from blood to tissue): 0.01±0.01 mL ccm^−1 min^−1
[1]; visceral fat, lean
  K1 (unidirectional transfer rate from blood to tissue): 0.02±0.01 mL ccm^−1 min^−1
[1]; visceral fat, obese
  K1 (unidirectional transfer rate from blood to tissue): 0.03±0.01 mL ccm^−1 min^−1
